SMILES strings stand for the structures. A value given as a limit tells only on which side of the number the result lay.

The assay concerns HeLa. As to the kind of experiment: In vitro anticellular activity tested against HeLa S3 cells. The note with it: Homo sapiens. It is filed as functional, cell-based. A digest of the protocol:
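HeLa S3 cells seeded on day 0, then exposed to drug for 1 h on day 1; anticellular activity determined by a previously described method.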
Take `CO[C@@]12[C@H](COC(N)=O)C3=C(C(=O)C(CSc4ccc([N+](=O)[O-])cc4)=C(N)C3=O)N1C[C@@H]1N[C@@H]12`: the IC50 was 0.78 µM.

`CO[C@@]12[C@H](COC(N)=O)C3=C(C(=O)C(CSc4ccccn4)=C(N)C3=O)N1C[C@@H]1N[C@@H]12` gave an IC50 of 1.8 µM.

For `CO[C@@]12[C@H](COC(N)=O)C3=C(C(=O)C(CSCCO)=C(N)C3=O)N1C[C@@H]1N[C@@H]12`, the IC50 was more than 100 µM.

In turn, `CCCCOCC1=C(N)C(=O)C2=C(C1=O)N1C[C@@H]3N[C@@H]3[C@]1(OC)[C@@H]2COC(N)=O` came in with an IC50 of 19 µM.

`COCC1=C(N)C(=O)C2=C(C1=O)N1CC3NC3[C@]1(OC)[C@@H]2COC(N)=O` (stereo partly specified) showed an IC50 of 2.6 µM.

In turn, `CO[C@@]12[C@H](COC(N)=O)C3=C(C(=O)C(CSc4ccc(Cl)cc4)=C(N)C3=O)N1C[C@@H]1N[C@@H]12` showed an IC50 of 53 µM. Against the preceding molecule, the IC50 is about 20-fold higher.

In turn, `CO[C@@]12[C@H](COC(N)=O)C3=C(C(=O)C(CO)=C(N)C3=O)N1C[C@@H]1N[C@@H]12` displayed an IC50 of more than 29 µM.

The molecule `COc1ccccc1SCC1=C(N)C(=O)C2=C(C1=O)N1C[C@@H]3N[C@@H]3[C@]1(OC)[C@@H]2COC(N)=O` displayed an IC50 of 2.3 µM.

`COCC1=C(OC)C(=O)C2=C(C1=O)N1CC3NC3[C@]1(OC)[C@@H]2COC(N)=O` (stereo partly specified) registered an IC50 of 0.12 µM.

`CO[C@@]12[C@H](COC(N)=O)C3=C(C(=O)C(CSc4nnnn4-c4ccccc4)=C(N)C3=O)N1C[C@@H]1N[C@@H]12` yielded an IC50 of 0.27 µM.

Take `CO[C@@]12[C@H](COC(N)=O)C3=C(C(=O)C(CSC4OC(CO)C(O)C(O)C4O)=C(N)C3=O)N1C[C@@H]1N[C@@H]12` (stereo partly specified): the IC50 amounted to 82 µM.

As to `CO[C@@]12[C@H](COC(N)=O)C3=C(C(=O)C(CSc4nnc(C)s4)=C(N)C3=O)N1C[C@@H]1N[C@@H]12`, the IC50 came to 1.1 µM.

In turn, `CO[C@@]12[C@H](COC(N)=O)C3=C(C(=O)C(CSc4ccccc4Br)=C(N)C3=O)N1C[C@@H]1N[C@@H]12` showed an IC50 of 48 µM. This IC50 is about 44-fold higher than that of the molecule before.

The molecule `CO[C@@]12[C@H](COC(N)=O)C3=C(C(=O)C(CSc4ccccc4Cl)=C(N)C3=O)N1C[C@@H]1N[C@@H]12` showed an IC50 of 7.3 µM.

Molecule `COCC1=C(N)C(=O)C2=C(C1=O)N1C[C@H]3[C@H](N3C)[C@]1(O)[C@H]2COC(N)=O` (stereo partly specified) had an IC50 of more than 82 µM.

Molecule `CCCCCCCCCCCCSCC1=C(N)C(=O)C2=C(C1=O)N1C[C@@H]3N[C@@H]3[C@]1(OC)[C@@H]2COC(N)=O` showed an IC50 of 5.5 µM.

For `CO[C@@]12[C@H](COC(N)=O)C3=C(C(=O)C(CSc4ccccc4C(C)C)=C(N)C3=O)N1C[C@@H]1N[C@@H]12`, half-maximal inhibition (IC50) was put at 27 µM.

In the case of `COc1ccc(SCC2=C(N)C(=O)C3=C(C2=O)N2C[C@@H]4N[C@@H]4[C@]2(OC)[C@@H]3COC(N)=O)cc1`, half-maximal inhibition (IC50) was put at 14 µM.

For `CO[C@@]12[C@H](COC(N)=O)C3=C(C(=O)C(C[S+]([O-])C(C)C)=C(N)C3=O)N1C[C@@H]1N[C@@H]12` (stereo partly specified), the IC50 was more than 10 µM.

In turn, `COCC1=C(N)C(=O)C2=C(C1=O)N1CC3C(N3C)[C@]1(OC)[C@@H]2COC(N)=O` (stereo partly specified) returned an IC50 of more than 100 µM.

Molecule `CO[C@@]12[C@H](COC(N)=O)C3=C(C(=O)C(CSc4ccc(O)cc4)=C(N)C3=O)N1C[C@@H]1N[C@@H]12` registered an IC50 of 116 µM.

`CCCOCC1=C(N)C(=O)C2=C(C1=O)N1C[C@@H]3N[C@@H]3[C@]1(OC)[C@@H]2COC(N)=O` returned an IC50 of 5.3 µM.

`CO[C@@]12[C@H](COC(N)=O)C3=C(C(=O)C(COCc4ccccc4)=C(N)C3=O)N1C[C@@H]1N[C@@H]12` returned an IC50 of 5.5 µM.

In turn, `CCSCC1=C(N)C(=O)C2=C(C1=O)N1C[C@@H]3N[C@@H]3[C@]1(OC)[C@@H]2COC(N)=O` came in with an IC50 of 2.2 µM.

In the case of `COC1=C(C)C(=O)C2=C(C1=O)[C@@H](COC(N)=O)[C@@]1(OC)[C@H]3N[C@H]3CN21` [MITOMYCIN A], half-maximal inhibition (IC50) required 0.0024 µM. Against the preceding molecule, the IC50 is about 920-fold lower.

Molecule `CO[C@@]12[C@H](COC(N)=O)C3=C(C(=O)C(CSc4nnnn4C)=C(N)C3=O)N1C[C@@H]1N[C@@H]12` had an IC50 of 0.12 µM.

The values above are taken from ChEMBL document CHEMBL1127752, “Synthesis and antitumor activity of novel mitomycin derivatives containing functional groups at the C-6-methyl position” (J Med Chem, 1994).
